Tests used:
[1] = folding enthalpy; higher = less favourable; fluorescence melt of hairpins on a sequencing array, two-state fit; conditions: sodium 0.088 M
How it was run: (§1)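 Cy3 signals were normalised both to pre-quench Cy3 and to control constructs. They came from library hairpins carrying annealed Cy3 and quencher oligos on a sequenced MiSeq flow cell, imaged in 50 mM Na-HEPES pH 8.0, 25 mM NaCl, in 2.5 °C steps up to 60 °C. Bootstrapped two-state fits gave melting temperature and folding enthalpy, and four replicates were combined by inverse variance. Fitted temperatures were then raised by 9.35 °C to match UV melts.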

[2] = melting temperature; fluorescence melt of hairpins on a sequencing array, two-state fit, raised by 9.35 °C to match UV melts; conditions: sodium 0.088 M
How it was run: as §1

Row | Sequence | folding enthalpy [1] [kcal/mol] | Tm [2] [°C]
1 | GCTGTAACGAAAGTTAGC (((..(((....)))))) | -20.5 | 35
2 | GCTGTACCGAAAGGTAGC (((..(((....)))))) | -15.4 | 43.7
3 | GCTGTACGAAAGTAAGC (((.(((....)))))) | -27.1 | 49.2
4 | GCTGTAGGAAACTATGGC ((..(((....)))..)) | -26.3 | 34.7
5 | GCTGTCCGAAAGGAAAGC (((.(((....))).))) | -37.8 | 53.7
6 | GCTGTCGAAAGACAAGC ((((((....))).))) | -27.8 | 54.4
7 | GCTGTCGAAAGACATAGC ((((((....)))..))) | -16.4 | 45.1
8 | GCTGTCGAAAGACGCAGC ((((((....)))..))) | -14.1 | 46.6
9 | GCTGTCGAAAGACGTAGC ((((((....)))..))) | -22.7 | 48.1
10 | GCTGTGCGAAAGCAAGGC ((..(((....)))..)) | -20 | 50.6
11 | GCTGTGCGAAAGCAGAGC (((.(((....))).))) | -56 | 57.8
12 | GCTGTGCGAAAGCATAGC (((.(((....))).))) | -57.9 | 59.4
13 | GCTGTGCGAAAGCATCGC ((..(((....)))..)) | -17.9 | 44.6
14 | GCTGTGCGAAAGCCCTGC ((.(.((....)).).)) | -15.3 | 41.9
15 | GCTGTGGGAAACCATGGC ((..(((....)))..)) | -33.5 | 44.5
16 | GCTGTTCCGAAAGGAAGC (((..(((....)))))) | -14 | 35.1
17 | GCTGTTCGAAAGAAGAGC (((.(((....))).))) | -37.2 | 50.6
18 | GCTGTTGAAAAACAGC ((((((....)))))) | -38.6 | 59.2
19 | GCTGTTGCGAAAGCAAGC (((..(((....)))))) | -12.6 | 47.3
20 | GCTTAAACGAAAGTTAGC (((..(((....)))))) | -16.2 | 33.9
21 | GCTTACCCGAAAGGGAGC (((..(((....)))))) | -15.3 | 39
22 | GCTTACGAAAGTACAAGC ((((((....)))..))) | -20 | 37.6
23 | GCTTACGAAAGTACGAGC ((((((....)))..))) | -20.3 | 32.1

Row | Sequence | folding enthalpy [1] [kcal/mol] | Tm [2] [°C]
24 | GCTTACGAAAGTATTAGC ((((((....)))..))) | -23.9 | 33.5
25 | GCTTACGGAAACATAAGC (((((.(....).))))) | -21.6 | 35.1
26 | GCTTAGCGAAAGCGGAGC (((..((....))..))) | -16.8 | 58.7
27 | GCTTAGCGAAAGCTAGC (((.(((....)))))) | -19.2 | 53.8
28 | GCTTAGCGAAAGCTCCGC ((..(((....)))..)) | -12.8 | 36
29 | GCTTAGGCGAAAGCCAGC (((..(((....)))))) | -15.1 | 44.4
30 | GCTTATGGAAACATGAGC (((.(((....))).))) | -33.5 | 45.6
31 | GCTTCACCGAAAGGTAGC (((..(((....)))))) | -16.8 | 35.3
32 | GCTTCAGAAATGAAGC ((((((....)))))) | -33.7 | 55.7
33 | GCTTCAGGAAACTGAAGC (((((((....))))))) | -32.9 | 66
34 | GCTTCCCGAAAGGGGAGC (((.(((....))).))) | -46 | 65.5
35 | GCTTCCCGAAAGGGTAGC (((.(((....))).))) | -33.9 | 56.4
36 | GCTTCCGAAAGGAAAAGC ((((((....)))..))) | -17.6 | 49.7
37 | GCTTCCGAAAGGAATAGC ((((((....)))..))) | -17.8 | 44
38 | GCTTCCGGAAACAGAAGC (((((.(....).))))) | -30.6 | 41.9
39 | GCTTCGCGAAAGCAAGGC ((.(.((....)).).)) | -12.3 | 36.1
40 | GCTTCGCGAAAGCACAGC (((..((....))..))) | -15.3 | 38.2
41 | GCTTCGCGAAAGCCAAGC ((((.((....)).)))) | -18.2 | 50.3
42 | GCTTCGCGAAAGCCGAGC (((..((....))..))) | -18.5 | 41.7
43 | GCTTCGCGAAAGCTAAGC ((((.((....)).)))) | -20.5 | 57.2
44 | GCTTCGCGAAAGCTGAGC (((..((....))..))) | -14.5 | 45.5
45 | GCTTCGCGAAAGCTTAGC (((..((....))..))) | -15.2 | 50.2

Source: the array DNA melting data of Ke et al. (doi:10.1101/2024.01.08.574731)
